The target of one data set is T1, Retinoid X receptor (Homo sapiens, UniProt P28702+P48443+P19793).
T1 sequence (P28702 whole entry): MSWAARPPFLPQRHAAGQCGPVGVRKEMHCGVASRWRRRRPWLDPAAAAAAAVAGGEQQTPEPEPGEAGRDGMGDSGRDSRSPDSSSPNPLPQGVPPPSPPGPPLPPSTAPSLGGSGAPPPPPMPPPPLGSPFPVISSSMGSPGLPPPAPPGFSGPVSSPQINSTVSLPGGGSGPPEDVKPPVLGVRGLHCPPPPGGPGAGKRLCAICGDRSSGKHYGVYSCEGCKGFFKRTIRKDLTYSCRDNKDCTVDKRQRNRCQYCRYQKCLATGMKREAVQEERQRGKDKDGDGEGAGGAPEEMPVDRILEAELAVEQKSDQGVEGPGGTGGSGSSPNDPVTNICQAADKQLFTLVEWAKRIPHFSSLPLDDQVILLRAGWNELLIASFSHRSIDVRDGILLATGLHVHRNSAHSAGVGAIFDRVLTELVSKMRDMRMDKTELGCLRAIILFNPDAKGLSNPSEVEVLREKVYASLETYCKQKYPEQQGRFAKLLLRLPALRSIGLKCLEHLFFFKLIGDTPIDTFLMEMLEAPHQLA
T1 sequence (P48443 whole entry): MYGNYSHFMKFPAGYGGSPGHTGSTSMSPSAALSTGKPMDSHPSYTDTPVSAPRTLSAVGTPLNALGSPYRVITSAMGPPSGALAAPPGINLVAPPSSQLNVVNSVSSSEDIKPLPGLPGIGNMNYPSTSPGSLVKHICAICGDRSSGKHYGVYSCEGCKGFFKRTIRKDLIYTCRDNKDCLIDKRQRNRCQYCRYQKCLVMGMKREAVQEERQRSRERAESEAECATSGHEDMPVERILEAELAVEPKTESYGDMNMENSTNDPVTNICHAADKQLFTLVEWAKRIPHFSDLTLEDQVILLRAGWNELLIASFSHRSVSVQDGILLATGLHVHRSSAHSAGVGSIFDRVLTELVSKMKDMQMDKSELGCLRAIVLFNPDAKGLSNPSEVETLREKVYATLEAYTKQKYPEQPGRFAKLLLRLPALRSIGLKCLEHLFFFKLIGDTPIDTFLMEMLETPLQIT
T1 sequence (P19793 whole entry): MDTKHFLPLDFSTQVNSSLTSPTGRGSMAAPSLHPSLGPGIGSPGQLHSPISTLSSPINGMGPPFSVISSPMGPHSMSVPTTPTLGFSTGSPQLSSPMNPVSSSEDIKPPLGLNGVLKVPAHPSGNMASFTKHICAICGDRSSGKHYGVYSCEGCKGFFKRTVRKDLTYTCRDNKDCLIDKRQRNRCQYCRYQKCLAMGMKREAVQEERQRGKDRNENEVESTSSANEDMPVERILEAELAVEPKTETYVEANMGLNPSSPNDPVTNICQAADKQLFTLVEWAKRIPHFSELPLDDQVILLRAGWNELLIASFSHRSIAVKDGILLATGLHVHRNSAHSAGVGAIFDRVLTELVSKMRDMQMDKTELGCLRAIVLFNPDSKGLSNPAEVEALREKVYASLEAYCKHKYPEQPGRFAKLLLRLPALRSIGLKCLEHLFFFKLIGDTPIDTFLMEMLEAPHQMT
The experiment in a line: Agonist activity at human RXR binding domain and activation domain expressed in human HCT116 cells assessed as rexinoid activity incubated for 24 hrs by luciferase reporter gene based mammalian two-hybrid assay. The data set is classed as cell-based.

Data set [1] in a line: Mutagenicity in Saccharomyces cerevisiae D7 assessed as induction of mutagenesis by measuring forward and reverse mutations up to 0.1 mg/mL. The data set is classed as toxicity.
A further data set has as its system HuT78. Description: Growth inhibition of human HUT78 cells at 200 nM incubated for 72 hrs by MTS assay relative to bexarotene. The class given is functional. Particulars: HuT78, 72 h, read-out: GI; call rule not given here. The method, boiled down:
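Hut78 cells in RPMI with 10% FBS at 37°C, 5% CO2. Plated 7,500 cells/well and immediately dosed at 200 nM for 72 h. MTS read at A490; percent inhibition with media control set to 0.0, compared with bexarotene set to 100%. Mean of three independent experiments.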
In general terms: Tetrazolium assays rely on reduction of a dye to a coloured formazan, in cell work by metabolically active cells.

Data set [2] can be described thus: Lipid risk index, ratio of agonist activity at human RXRalpha/LXRalpha expressed in human HCT116 cells assessed as reduction in SREBP-mediated transcription activity to agonist activity at human RXRalpha expressed in human HCT116 cells assessed as increase in RXRE-mediated transcription. In a few lines: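 Lipid risk index: SREBP-promoter luciferase activity (HCT116, LXRα-transfected, 100 nM compound with or without 100 nM TO901317, 24 h) divided by RXRE activity at 100 nM. The SREBP:RXRE ratio for bexarotene is set to 1.0.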

The species entered for another data set is Homo sapiens. Description: Selectivity index, ratio of agonist activity at human RARalpha expressed in HEK293 cells assessed as increase in RARE-mediated transcription relative to bexarotene to agonist activity at human RXRalpha expressed in human HCT116 cells assessed as increase in RXRE-mediated transcription relative to bexarotene. The class given is cell-based. In a few lines: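 HEK293 cells (60,000/well) transfected for 24 h with 250 ng pTK-DR5(X2)-Luc, 25 ng human RARα and 20 ng renilla. Treated 24 h at 100 nM; activity expressed as a percentage of all-trans-retinoic acid. This RARE activity is divided by 100 nM RXRE activity, with the bexarotene ratio set to 1.0.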

Data set [3] has as its target T2, Retinoic acid receptor RXR-alpha/oxysterols receptor LXR-alpha (Homo sapiens, UniProt P19793+Q13133).
T2 sequence (P19793 whole entry): T1 sequence (P19793 whole entry)
T2 sequence (Q13133 whole entry): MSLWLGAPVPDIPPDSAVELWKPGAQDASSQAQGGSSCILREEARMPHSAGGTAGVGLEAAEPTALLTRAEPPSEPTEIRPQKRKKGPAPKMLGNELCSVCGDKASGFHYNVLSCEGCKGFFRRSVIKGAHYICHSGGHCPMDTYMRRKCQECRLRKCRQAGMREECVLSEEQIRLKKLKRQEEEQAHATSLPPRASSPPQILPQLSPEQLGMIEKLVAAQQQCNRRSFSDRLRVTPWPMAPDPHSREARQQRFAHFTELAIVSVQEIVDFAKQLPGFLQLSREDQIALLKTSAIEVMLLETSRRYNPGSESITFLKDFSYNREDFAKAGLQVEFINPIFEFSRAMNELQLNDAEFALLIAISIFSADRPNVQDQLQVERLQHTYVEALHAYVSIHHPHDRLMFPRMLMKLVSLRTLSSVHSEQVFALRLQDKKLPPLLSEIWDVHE
Description: Agonist activity at human RXRalpha/LXRalpha expressed in human HCT116 cells assessed as reduction in SREBP-mediated transcription activity at 100 nM incubated for 24 hrs by luciferase reporter gene assay relative to bexarotene. The data set is classed as cell-based. The arrangement: scale not given: the % may be the effect or the level left. As to conditions: 0.1 µM. In a few lines:
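HCT116 cells co-transfected for 24 h with 100 ng pBP1c(6500)-Luc (about 6500 bp murine SREBP-1c promoter), 10 ng human LXRα and 20 ng renilla. Treated 24 h with compound at 100 nM, alone or with 100 nM TO901317. Luciferase output. Three independent assays in triplicate; bexarotene = 100%.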
On the technique in general: In a reporter assay the amount or activity of a reporter protein is the signal.

The structures appear in SMILES notation. Bounds are passed on as bounds.

One may read the EC50 as the concentration giving half of the maximal effect. Regarding `CCN(c1ccc(C(=O)O)c(F)c1)c1cc2c(cc1C)C(C)(C)CCC2(C)C`, at Retinoid X receptor, the EC50 turned out to be 0.0338 µM. Further, the Activity entry in data set [1] is “Non-Toxic”; in data set [3] it was 54 to 79%. The inhibition of growth at 0.2 µM in the data set with HuT78 was 55 to 80%. Also, the figures for the Ratio (in data set [2]; in the data set filed under Homo sapiens) were 0.48 - 0.65 and 0.35 to 0.37, respectively.
In the case of `CCN(c1ccc2c(c1)C(C)(C)CCC2(C)C)c1cnc(C(=O)O)cn1`, the EC50 at Retinoid X receptor was 0.3643 µM. The results for the Activity result in data set [1] and in data set [3] were “Non-Toxic” and 54 to 79%, respectively. In addition, the inhibition of growth at 0.2 µM in the data set on HuT78 was in the range of 35 to 51%. In addition, the Ratio in data set [2] was 0.48 - 0.65; in the data set filed under Homo sapiens, greater than 0.5.
As to `CCN(c1ccc2c(c1)C(C)(C)CCC2(C)C)c1ccc(C(=O)O)cn1`, on Retinoid X receptor, the EC50 turned out to be 0.0138 µM. For the same compound, the Activity entry in data set [1] is “Non-Toxic”; in data set [3], “Active”. In addition, in the data set on HuT78, the inhibition of growth at 0.2 µM was greater than 85%. Moreover, the Ratio in data set [2] was 0.49 - 0.51; in the data set filed under Homo sapiens, greater than 0.5.
With `CCN(c1ccc(C(=O)O)c(F)c1)c1ccc2c(c1)C(C)(C)CCC2(C)C`, at Retinoid X receptor, the EC50 stood at 0.1256 µM. Further, the Activity result was “Non-Toxic” in data set [1] and 54 to 79% in data set [3]. In the data set on HuT78, the inhibition of growth at 0.2 µM was 35 to 51%. Besides, the Ratio in data set [2] is 0.48 - 0.65; in the data set filed under Homo sapiens, 0.35 to 0.37.
For the compound `CCN(c1ncc(C(=O)O)cn1)c1cc2c(cc1C)C(C)(C)CCC2(C)C`, the EC50 on Retinoid X receptor worked out at 0.0182 µM. Moreover, the results for the Activity result in data set [1] and in data set [3] were “Non-Toxic” and “Active”, respectively. Moreover, in the data set on HuT78, the inhibition of growth at 0.2 µM was in the range of 55 to 80%. Moreover, the figures for the Ratio (in data set [2]; in the data set listed under Homo sapiens) were 0.49 - 0.51 and 0.35 to 0.37, respectively.
Turning to `CCN(c1ccc(C(=O)O)cc1)c1cc2c(cc1C)C(C)(C)CCC2(C)C`, the EC50 on Retinoid X receptor was found to be 0.0079 µM. For the same compound, the figures for the Activity result in data set [1] and in data set [3] were “Non-Toxic” and 54 to 79%, respectively. Also, the inhibition of growth at 0.2 µM in the data set with HuT78 lay within 35 to 51%. Further, the values for the Ratio (in data set [2]; in the data set listed under Homo sapiens) were 0.48 - 0.65 and 0.35 to 0.37, respectively.

The record behind these values is ChEMBL document CHEMBL4428090, “Modeling, Synthesis, and Biological Evaluation of Potential Retinoid X Receptor (RXR)-Selective Agonists: Analogues of 4-[1-(3,5,5,8,8-Pentamethyl-5,6,7,8-tetrahydro-2-naphthyl)ethynyl]benzoic Acid (Bexarotene) and 6-(Ethyl(5,5,8,8-tetrahydronaphthalen-2-yl)amino)nicotinic Acid (NEt-TMN)” (J Med Chem, 2016).
